According to ChEMBL document CHEMBL1137824, “Centrally acting and metabolically stable thyrotropin-releasing hormone analogues by replacement of histidine with substituted pyridinium” (J Med Chem, 2004):

Assays:
[1] = Partition coefficient (logP); assay type: physicochemical; conditions: octanol/water
[2] = Capacity factor of compound was determined by immobilized artificial membrane chromatography; assay type: ADME
Method in brief: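 Immobilized artificial membrane HPLC, isocratic 10 mM ammonium acetate pH 5.4 at 1.0 mL/min, detection by ESI-MS (pyridinium salts) or APCI-MS (dihydropyridine prodrugs). k'IAM = (tR compound − tR citric acid)/tR citric acid, citric acid serving as void marker.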

Rattus norvegicus = experiment: Maximal changes in rat hippocampal acetylcholine concentration after administration of compound through a microdialysis probe; assay type: functional, Hippocampus
Method in brief: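 Male Sprague–Dawley rats (250–300 g), guide cannula in ventral hippocampus, probe (4 mm polycarbonate) inserted after 7 days. Perfused with artificial CSF plus 2 µM neostigmine at 2 µL/min; baseline is mean of three 20-min fractions. Compound perfused at 1 nmol/µL through probe; maximal ACh change expressed as % of baseline.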

[3] = molecular target: T1, Thyrotropin-releasing hormone receptor (Rattus norvegicus, UniProt Q01717); experiment: Inhibition of [3H][3-Me-His2]-TRH binding to thyrotropin releasing hormone receptor of rat forebrain
T1 sequence (Q01717 whole entry): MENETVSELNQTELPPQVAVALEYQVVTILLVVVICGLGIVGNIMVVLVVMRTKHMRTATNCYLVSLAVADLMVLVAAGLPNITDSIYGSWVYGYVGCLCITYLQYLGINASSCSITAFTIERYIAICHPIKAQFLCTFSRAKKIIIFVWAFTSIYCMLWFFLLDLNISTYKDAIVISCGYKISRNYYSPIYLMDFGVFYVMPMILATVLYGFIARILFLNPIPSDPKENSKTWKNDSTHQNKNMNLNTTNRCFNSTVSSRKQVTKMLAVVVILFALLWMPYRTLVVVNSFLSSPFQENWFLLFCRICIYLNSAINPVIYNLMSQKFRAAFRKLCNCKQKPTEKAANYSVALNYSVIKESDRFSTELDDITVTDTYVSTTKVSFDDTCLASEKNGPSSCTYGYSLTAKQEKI
Method in brief: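 Rat forebrain membrane suspension in 20 mM phosphate pH 7.4, incubated 180 min at 4 °C with 2 nM [3H][3-Me-His2]TRH and varying test concentrations. Nonspecific binding defined with 10 µM TRH; Ki reported.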

Mus musculus [4] = experiment: Sleeping time of mice was determined after intravenous administration of compound at 15 umol/kg of Body Weight; assay type: functional
Method in brief: (§1)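 Swiss Webster mice (30 ± 2 g), 8–16 per group; 15 µmol/kg compound iv via tail vein in degassed saline, vehicle controls 1.5 mL/kg. Sodium pentobarbital 60 mg/kg ip after 10 min; sleeping time timed from loss to regain of righting reflex.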

[5] = Half-life of compound in rat plasma was determined; assay type: ADME, cell-free
Method in brief: (§2)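 About 100 nmol compound per 1 mL rat plasma or 20% rat brain homogenate (0.1 M phosphate, pH 7.4), shaken at 37 °C. Aliquots taken at 2–90 min and quenched in ice-cold 5% acetic acid/acetonitrile, then centrifuged. Loss of compound followed by HPLC against standards in heat-denatured matrix; t1/2 from the decline.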

[6] = Half-life of compound in rat brain homogenate was determined; assay type: ADME, tissue-based; method in brief: as §2
Mus musculus [7] = experiment: Sleeping time decrease in mice was determined after intravenous administration of compound at 0.5 umol/kg of body weight; assay type: functional
Method in brief: (§3)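 Swiss Webster mice (30 ± 2 g), 8–16 per group, given compound iv via tail vein in degassed saline; controls received saline 1.5 mL/kg. Sodium pentobarbital 60 mg/kg ip 10 min later; sleeping time from loss to regain of righting reflex; decrease versus saline control, mean ± SEM.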

Mus musculus [8] = experiment: Sleeping time decrease in mice was determined after intravenous administration of compound at 1 umol/kg of body weight; assay type: functional
Mus musculus [9] = experiment: Sleeping time decrease in mice was determined after intravenous administration of compound at 50 umol/kg of body weight; assay type: functional; method in brief: as §3
Mus musculus [10] = experiment: Sleeping time of mice was determined after intravenous administration of compound at 15 umol/kg of body weight; assay type: functional; method in brief: as §1
Mus musculus [11] = experiment: Sleeping time decrease in mice was determined after intravenous administration of compound at 15 umol/kg of body weight; assay type: functional; method in brief: as §3
Mus musculus [12] = experiment: Sleeping time decrease in mice was determined after intravenous administration of compound at 5 umol/kg of body weight; assay type: functional; method in brief: as §3

SMILES	logP [1]	K''IAM [2]	Ki [3] [µM]	half-life [5] [min]	half-life [6] [min]	Maximal change (Rattus norvegicus) [%]	Sleeping time (Mus musculus [4]) [min]	Sleeping time (Mus musculus [7]) [min]	Sleeping time (Mus musculus [8]) [min]	Sleeping time (Mus musculus [9]) [min]	Sleeping time (Mus musculus [10]) [min]	Sleeping time (Mus musculus [11]) [min]	Sleeping time (Mus musculus [12]) [min]
NC(=O)C1=CN(CCC[C@H](NC(=O)[C@@H]2CCC(=O)N2)C(=O)N2CCC[C@H]2C(N)=O)C=CC1	-2.39	1.47	–	–	–	–	58.1	–	–	–	–	–	–
NC(=O)[C@@H]1CCCN1C(=O)[C@H](Cc1cnc[nH]1)NC(=O)[C@@H]1CCC(=O)N1 [PROTIRELIN]	-1.74	0.51	0.0423	11	16	394	26	–	–	–	–	–	–
NC(=O)C1=CN(C[C@H](NC(=O)[C@@H]2CCC(=O)N2)C(=O)N2CCC[C@H]2C(N)=O)C=CC1	-3.29	0.55	–	–	–	–	–	2.8	5.4	24.2	19.4	23.2	14.1
NC(=O)C1=CN(CCCCC(NC(=O)[C@@H]2CCC(=O)N2)C(=O)N2CCC[C@H]2C(N)=O)C=CC1 (stereo partly specified)	-1.94	2.3	–	–	–	–	48.8	–	–	–	–	–	–
NC(=O)C1=CN(CCC(NC(=O)[C@@H]2CCC(=O)N2)C(=O)N2CCC[C@H]2C(N)=O)C=CC1 (stereo partly specified)	-2.84	0.8	–	–	–	–	44.7	–	–	–	–	–	–

Second part, led by results:

logP [1]	K''IAM [2]	Ki [3] [µM]	half-life [5] [min]	half-life [6] [min]	SMILES	Maximal change (Rattus norvegicus) [%]	Sleeping time (Mus musculus [4]) [min]	Sleeping time (Mus musculus [7]) [min]	Sleeping time (Mus musculus [8]) [min]	Sleeping time (Mus musculus [9]) [min]	Sleeping time (Mus musculus [10]) [min]	Sleeping time (Mus musculus [11]) [min]	Sleeping time (Mus musculus [12]) [min]
-2.64	0.3	> 10	–	–	NC(=O)c1ccc[n+](C[C@H](NC(=O)[C@@H]2CCC(=O)N2)C(=O)N2CCC[C@H]2C(N)=O)c1.O=C([O-])C(F)(F)F	279	75.9	–	–	–	–	–	–
-2.18	0.42	> 10	–	–	NC(=O)c1ccc[n+](CC[C@H](NC(=O)[C@@H]2CCC(=O)N2)C(=O)N2CCC[C@H]2C(N)=O)c1	216	–	–	–	–	–	–	–
-1.29	0.6	> 10	–	–	NC(=O)c1ccc[n+](CCCC[C@H](NC(=O)[C@@H]2CCC(=O)N2)C(=O)N2CCC[C@H]2C(N)=O)c1	242	–	–	–	–	–	–	–
-1.74	0.49	> 10	–	–	NC(=O)c1ccc[n+](CCC[C@H](NC(=O)[C@@H]2CCC(=O)N2)C(=O)N2CCC[C@H]2C(N)=O)c1	145	–	–	–	–	–	–	–
